Our source for the IC50 and CC50 values is ChEMBL document CHEMBL1139326, “The design, synthesis, and antiviral activity of 4'-azidocytidine analogues against hepatitis C virus replication: the discovery of 4'-azidoarabinocytidine” (J Med Chem, 2009).

In data set [1] the test system is Hepatitis C virus. As to the kind of experiment: Antiviral activity against Hepatitis C virus infected human 2209-23 cells by genotype 1b replicon assay. The class given is functional, organism-based, Hepacivirus hominis. (In general: In antiviral work, replicon cells carry a viral genome segment that copies itself.)
Data set [2] in a line: Antiproliferative activity against human 2209-23 cells by [3H]thymidine incorporation scintillation proximity assay. The class given is functional, cell-based. The method, boiled down:
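Cell proliferation was read as uptake of tritiated thymidine into cellular DNA, quantified by scintillation proximity, and reported as an IC50. It served to flag possible loss of selectivity against human polymerases.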
On the technique in general: Dividing cells build labelled thymidine or BrdU into new DNA.

Data set [3] in a line: Cytotoxicity against human 2209-23 cells by WST1 cell ciability assay. The format is cell-based. A general note: Formazan colour is commonly taken as a measure of viable cells.

On to `C[C@]1(O)[C@H](n2ccc(N)nc2=O)O[C@@](CO)(N=[N+]=[N-])[C@H]1O`, for which the IC50 (usually the concentration at which inhibition is half-maximal) in data set [1] is greater than 100 µM.

In data set [1], `[N-]=[N+]=N[C@@]1(CO)C[C@@H](O)[C@H](n2ccc(N)nc2=O)O1` came in with an IC50 greater than 100 µM.

For the molecule `C[C@@]1(O)[C@H](n2ccc(N)nc2=O)O[C@@](CO)(N=[N+]=[N-])[C@H]1O`, the IC50 in data set [1] is greater than 100 µM.

Consider `[N-]=[N+]=N[C@]1(CO)O[C@@H](n2ccc(N)nc2=O)[C@@H](O)[C@@H]1O`, for which the IC50 is greater than 100 µM in data set [2] and 0.171 µM in data set [1].

In data set [1], `[N-]=[N+]=N[C@]1(CO)O[C@@H](n2ccc(N)nc2=O)[C@H](O)[C@H]1O` yielded a half-inhibitory concentration (IC50) of 27.8 µM.

For the molecule `[N-]=[N+]=N[C@]1(CO)O[C@@H](n2ccc(N)nc2=O)[C@H](O)[C@@H]1O` [4'-AZIDOCYTIDINE], the IC50 in data set [2] was greater than 100 µM.

With `Nc1ccn([C@@H]2O[C@H](CO)[C@@H](O)[C@@H]2O)c(=O)n1` [CYTARABINE], the IC50 in data set [2] came to 0.029 µM; in data set [1] it was 0.02 µM. Moreover, in data set [3], the CC50 (usually the concentration that lowers cell viability or growth by half) was less than 100 µM.
